Measurements of several laboratories.
Cell line: A549
Effect on: cell growth or viability

Compound	test	conditions	IC50
COc1cc2ncnc(Nc3ccc(F)c(Cl)c3)c2cc1NC(=O)N/N=C/c1cccn1CCCN(C)C	MTT	72 h	2 µM
CCC(=O)Nc1cc(Nc2nc(N3CCc4sccc4C3)c3cccnc3n2)c(OC)cc1N1CCN(CCO)CC1	MTT	–	> 50 µM
Cc1ccc(-c2ccc(O)cc2)c(C(=C2C=CC(=O)C=C2)c2ccc(O)cc2)c1C#Cc1ccc(O)cc1	MTT	48 h	17.6 µM
Cc1ccc(C)n1-c1ccc(-c2nnc(S)s2)cc1	MTT	72 h	223 µM
CN1CCN(C/C=N/NC(=O)Nc2cc3c(Nc4ccc(F)c(Cl)c4)ncnc3cc2O[C@H]2CCOC2)CC1	MTT	72 h	4.34 µM
C=CC(=O)Nc1cc(Nc2nc(N3CCc4sccc4C3)c3cccnc3n2)c(OC)cc1N(C)C	MTT	–	> 50 µM
O=C(NC(=S)Nc1ccccc1)c1ccc2ccccc2c1	–	48 h	6.86 µM
Cc1cc(C)n(-c2nc(NN=Cc3c[nH]c4ccccc34)nc(Nc3ccc(Br)cc3)n2)n1	SRB	72 h	6.1 µM
COc1cc2ncnc(Nc3ccc(F)c(Cl)c3)c2cc1NC(=O)N/N=C/c1cccn1CCN1CCCCC1	MTT	72 h	2.31 µM
Cc1c(OCC(F)(F)F)ccnc1COc1ccc(NC(=O)Nc2ccc(Cl)c(C(F)(F)F)c2)cc1	MTT	72 h	4.35 µM
CC1=C(O)C(=O)C=C2C1=CC=C1[C@@]2(C)CC[C@@]2(C)[C@@H]3C[C@](C)(C(=O)OCCCCO)CC[C@]3(C)CC[C@]12C	MTT	48 h	3.06 µM
COc1ccnc(COc2ccc(NC(=O)Nc3ccc(Cl)c(C(F)(F)F)c3)cc2)c1OC	MTT	72 h	15.4 µM
O=C1Nc2ccc(F)cc2/C1=N/NC(=O)c1cc2ccccc2[nH]1	–	–	> 30 µM
CCC(=O)Nc1cc(Nc2nc(N3CCc4sccc4C3)c3cccnc3n2)c(OC)cc1N1CCN(CC)CC1	MTT	–	21.9 µM
COc1ccccc1/C=C/CNCC(O)COc1ccc2[nH]c3ccccc3c2c1 (stereo not shown)	CCK-8	72 h	9.1 µM
COc1cccc(/C=C2\SC(=S)N(CC(=O)Nc3ccccc3)C2=O)c1	MTT	–	32 µM
COc1cccc2c1C(=O)c1c(O)c3c(c(O)c1C2=O)C[C@@](O)(C(=O)CO)C[C@@H]3O[C@H]1C[C@H](N)[C@H](O)[C@H](C)O1	MTT	48 h	2.42 µM
Cc1cccc(-n2ncc(Br)c(Br)c2=O)c1	resazurin	96 h	1.62 µM
COc1ccccc1CCNCC(O)COc1cccc2[nH]c3ccccc3c12 (stereo not shown)	CCK-8	72 h	13.3 µM
O=[N+]([O-])c1ccc(-c2csc(Nc3ccc4c(O)ncnc4c3)n2)cc1	MTT	–	17.9 µM
Cc1cccc(NC(=O)NNC(=O)c2ccc(Nc3nccc(-c4ccccn4)n3)cc2)c1	MTT	–	> 40 µM
COC(=O)/C=C/C=C/c1ccc2c(c1)OCO2	SRB	–	162 µM
